Laboratory results from ChEMBL document CHEMBL1133167, “Synthesis and opioid receptor affinity of morphinan and benzomorphan derivatives: mixed kappa agonists and mu agonists/antagonists as potential pharmacotherapeutics for cocaine dependence” (J Med Chem, 2000).
pKi: −log10 of the molar value. Structures can show the parent of a compound that is named as a salt.

Key:
[1] = target: Mu-type opioid receptor (Cavia porcellus, UniProt P97266); assay: Binding affinity towards Opioid receptor mu 1 by displacing the radioligand [3H]DAMGO from guinea pig brain membrane
Mu-type opioid receptor, sequence (P97266 whole entry): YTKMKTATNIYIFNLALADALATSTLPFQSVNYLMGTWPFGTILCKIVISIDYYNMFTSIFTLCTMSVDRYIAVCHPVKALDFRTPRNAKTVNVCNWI
How it was run: (§1)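 Guinea pig brain membranes (homogenised, preincubated 37 °C 30 min, washed), 500 µg protein, with 12 concentrations of compound in 50 mM Tris-HCl pH 7.5 at 25 °C for 60 min. Nonspecific binding defined with 1 µM naloxone. Glass-fibre filtration, with PEI-soaked filters for kappa. IC50 by log-probit fit; three experiments in triplicate, mean ± SEM.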

[2] = target: Kappa-type opioid receptor (Cavia porcellus, UniProt P41144); assay: Binding affinity towards Opioid receptor kappa 1 by displacing the radioligand [3H]U-69593 from guinea pig brain membrane; how it was run: as §1
Kappa-type opioid receptor, sequence (P41144 whole entry): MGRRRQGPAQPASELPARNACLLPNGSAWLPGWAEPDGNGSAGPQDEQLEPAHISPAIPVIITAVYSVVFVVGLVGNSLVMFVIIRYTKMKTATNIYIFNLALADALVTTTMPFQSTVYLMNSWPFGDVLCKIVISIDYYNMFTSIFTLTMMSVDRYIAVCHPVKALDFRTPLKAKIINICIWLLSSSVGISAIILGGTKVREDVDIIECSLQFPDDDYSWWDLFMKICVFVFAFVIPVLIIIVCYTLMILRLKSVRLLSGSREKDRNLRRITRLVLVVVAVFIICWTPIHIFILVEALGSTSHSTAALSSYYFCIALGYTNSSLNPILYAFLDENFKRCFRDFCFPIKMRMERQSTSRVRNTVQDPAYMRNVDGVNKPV

[3] = target: Opioid receptor (mu and kappa) (Cavia porcellus) (UniProt P41144+P97266); assay: Selectivity kappa/mu; format: protein assay
Opioid receptor (mu and kappa) (Cavia porcellus), sequence (P41144 whole entry, looked up): as the sequence (P41144 whole entry) above
Opioid receptor (mu and kappa) (Cavia porcellus), sequence (P97266 whole entry, looked up): as the sequence (P97266 whole entry) above

[4] = species on record: Cavia porcellus; assay: Selectivity kappa/delta
[5] = Binding affinity towards Opioid receptor delta 1 by displacing the radioligand [3H]naltrindole from guinea pig brain membrane

Oc1ccc2c(c1)[C@@]13CCCCC1[C@@H](C2)N(C[C@@H]1CCCO1)CC3 (some centres not stated)
pKi [1]: 11.00
pKi [2]: 9.82
Selectivity [3]: 0.066
Selectivity [4]: 2

C[C@H]1C2C(=O)c3ccc(O)cc3[C@@]1(C)CCN2CC1CCCO1 (some centres not stated)
pKi [2]: 6.14

O=C1c2ccc(O)cc2C23CCCCC2C1N(CC1CC1)CC3 (single isomer, unassigned; (-))
pKi [1]: 6.62
pKi [2]: 7.62
Selectivity [3]: 1
Selectivity [4]: 6

O=C1c2ccc(O)cc2C23CCCCC2C1N(CC1CCCO1)CC3 (single isomer, unassigned; (-))
pKi [1]: 9.42
pKi [2]: 9.74
Selectivity [3]: 2
Selectivity [4]: 6

Oc1ccc2c(c1)[C@@]13CCCC[C@H]1[C@@H](C2)N(CC1CCC1)CC3 [BUTORPHAN]
pKi [2]: 10.14

C[C@H]1[C@H]2Cc3ccc(O)cc3[C@]1(C)CCN2CC1CC1 [CYCLAZOCINE]
pKi [2]: 10.28

Oc1ccc2c(c1)[C@@]13CCCC[C@H]1[C@@H](C2)N(CC1CC1)CC3 [CYCLORPHAN]
pKi [2]: 10.28

CC[C@@]12CCN(CC3CC3)C(C(=O)c3ccc(O)cc31)[C@@H]2C [ETHYLKETOCYCLAZOCINE]
pKi [1]: 9.11
pKi [5]: 8.47

CN1CC[C@]23CCCC[C@H]2[C@H]1Cc1ccc(O)cc13 [LEVORPHANOL HYDROCHLORIDE]
pKi [2]: 8.64
